Results pooled from the literature.
Each line is one published result; the experiments were not run side by side.
rep main protease: Replicase polyprotein 1ab, main protease (rep, Porcine epidemic diarrhea virus, UniProt P0C6Y4)
SLC6A4: Sodium-dependent serotonin transporter (SLC6A4, Homo sapiens, UniProt P31645)
rep papain-like protease: Replicase polyprotein 1ab, papain-like protease (rep, Porcine epidemic diarrhea virus, UniProt P0C6Y4)

Compound	target	observed	mode	technique	tested at	inhibition [%]
CSc1ccccc1C(=O)NCc1cc(O)c(O)c(Br)c1	rep main protease	enzyme activity	inhibitor	FRET	10 µM	13.9
CCN1/C(=C/C(C)=O)Sc2ccc(F)cc21	Type-2 angiotensin II receptor (AGTR2, Homo sapiens, UniProt P50052)	ligand displacement	–	radioligand	10 µM	4.51
CCOC(=O)[C@@]12C[C@@H]1[C@@H](n1cnc3c(NC4CC4)nc(C#Cc4ccc(Cl)s4)nc31)[C@H](O)[C@@H]2O	SLC6A4	ligand displacement	–	radioligand	10 µM	15
COc1ccc(C(=O)NCc2cc(Br)c(OC)c(OC)c2)cc1	rep main protease	enzyme activity	inhibitor	FRET	10 µM	83.7
N#C[C@@]12C[C@@H]1[C@@H](n1cnc3c(Nc4ccccc4)nc(I)nc31)[C@H](O)[C@@H]2O	SLC6A4	ligand displacement	–	radioligand	10 µM	3
Cc1cc(O)c(-c2ccc([C@@H](C)CN(C)C)cc2)c2c1[nH]c(=O)c1sccc12	Mitogen-activated protein kinase kinase kinase 6 (MAP3K6, Homo sapiens, UniProt O95382)	enzyme activity	inhibitor	–	0.1 µM	15.6
COc1ccc(CNC(=O)c2ccc(Br)cc2)cc1OC	rep papain-like protease	enzyme activity	inhibitor	FRET	10 µM	66.1
O=C1C=C(Nc2ccc(OCc3cn(Cc4ccccc4)nn3)cc2)C(=O)c2ccccc21	BDNF/NT-3 growth factors receptor (NTRK2, Homo sapiens, UniProt Q16620)	enzyme activity	inhibitor	radiometric	10 µM	0
CCOC(=O)[C@@]12C[C@@H]1[C@@H](n1ccc3c(NCCCCCCCc4ccccc4)nc(C#Cc4ccccc4)nc31)[C@H](O)[C@@H]2O	SLC6A4	ligand displacement	–	radioligand	10 µM	32
COc1cc(CNC(=O)c2cccc(OC(C)=O)c2C)cc(Br)c1OC	rep papain-like protease	enzyme activity	inhibitor	FRET	10 µM	14.1
NC/C(=C\F)COc1cccc(Cn2c(=S)[nH]c(=O)c3[nH]cnc32)c1	SLC6A4	ligand displacement	–	radioligand	10 µM	< 50
Cc1cc(F)cc2c(CCC(=O)N[C@@H]3C(=O)NC[C@H]3O)c(-c3ccc(F)cc3)[nH]c12	SLC6A4	cell-free assay	–	–	10 µM	8
N#C[C@@]12C[C@@H]1[C@@H](n1cnc3c(Nc4ccccc4)nc(C#Cc4ccc(Cl)s4)nc31)[C@H](O)[C@@H]2O	SLC6A4	ligand displacement	–	radioligand	10 µM	12
Cn1c(C(=O)NCc2cc(O)c(O)c(Br)c2)cc2ccccc21	rep papain-like protease	enzyme activity	inhibitor	FRET	10 µM	86.3
N#CC[C@@]12C[C@@H]1[C@@H](n1cnc3c(NCCCCCc4ccccc4)nc(I)nc31)[C@H](O)[C@@H]2O	SLC6A4	ligand displacement	–	radioligand	10 µM	3
O=C(NCc1cc(O)c(O)c(Br)c1)c1ccccc1	rep main protease	enzyme activity	inhibitor	FRET	10 µM	74.8
CCOC(=O)[C@@]12C[C@@H]1[C@@H](n1cnc3c(NCCCCc4ccccc4)nc(C#Cc4ccc(Cl)s4)nc31)[C@H](O)[C@@H]2O	SLC6A4	ligand displacement	–	radioligand	10 µM	16
C#Cc1cc(-c2cc(Nc3nc(N[C@@H](C)c4ccc(F)cn4)ncc3Cl)n[nH]2)ccc1C=O	Rhodopsin kinase GRK7 (GRK7, Homo sapiens, UniProt Q8WTQ7)	enzyme activity	inhibitor	–	0.2 µM	63
